Measured values collected from several papers.
Lines come from different studies, so protocols differ.

| SMILES | cell line | assay | conditions | endpoint | value |
| --- | --- | --- | --- | --- | --- |
| C=C(F)C(=O)N1CCN(c2nc(OC[C@@H]3CCCN3C)nc3c2CCN(c2cccc4cccc(Cl)c24)C3)C[C@@H]1CC#N | SNU1 | cell growth or viability, ATP luminescence | 3D culture | IC50 | > 1 µM |
| CC(C)c1ccccc1[C@@H]1CCCN1C1CC2(CCN(c3ccc(C(=O)NS(=O)(=O)c4ccc(NC[C@H]5CC[C@](C)(O)CC5)c([N+](=O)[O-])c4)c(Oc4cnc5[nH]ccc5c4)c3)CC2)C1 | SU-DHL-8 | cell growth or viability, ATP luminescence | 48 h | IC50 | 4.45 µM |
| C=CC(=O)c1cccnc1Nc1cc(C(F)(F)F)ccc1OC | NCI-H226 | cell growth or viability, CCK-8 | 72 h | GI50 | 16.2 µM |
| O=C(NO)c1ccc(CNc2nc3cccc(-c4ccc5c(c4)OCO5)n3n2)cc1 | NCI-H226 | cell growth or viability, SRB | – | GI50 | 0.58 µM |
| CN(C)C(=O)c1cc2cnc(Nc3ccc(N4CCNCC4)cn3)nc2n1C1CCCC1 | human Neutrophil | superoxide release, inhibitor | – | IC50 | 0.83 µM |
| O=C(O)c1ccccc1Nc1cccc(C(F)(F)F)c1 | NCI-H226 | cell growth or viability, CCK-8 | 72 h | GI50 | > 40 µM |
| C=CC(=O)NC1CCN(c2ncc3ncnc(Nc4ccc(Oc5ccc6c(c5)ncn6C)c(C)c4)c3n2)CC1 | ABC-1 | cell growth or viability | – | EC50 | 0.964 µM |
| C=CC(=O)c1cccnc1Nc1cccc(C(F)(F)F)c1 | NCI-H226 | cell growth or viability, CCK-8 | 72 h | GI50 | 29.1 µM |
| O=C(O)c1ccc2c(c1)nc(Nc1cccc(Cl)c1)c1ccncc12 | NCI-H226 | cell growth or viability, crystal violet | 48 h | IC50 | 5.8 µM |
